Screens as filed in PubChem BioAssay.
Dynein transport – inhibitors of GR-EGFP nuclear translocation, primary screen, dynein cargo transport inhibitor project, imaging, high-content, 3617.4 mouse cells. z-score, hits read low. test concentration mostly 20 µM; stimulated with dexamethasone, 1 µM; active compounds read low. 220,000 tested, 0.47% active. AID 1381, 2008;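 active = plate z-score of nuclear minus cytoplasmic receptor signal below a set negative limit, without overly bright fluorescence or cell loss, cut at about -3.5 in these data, passing the limit was not always enough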;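 note: z-score of nuclear minus cytoplasmic ring GR-EGFP intensity difference per well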
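Buffer or medium: tet-free, stripped-serum medium; reagent: dexamethasone at 1.0 µM final, 30 min; incubation: 48 h induction, 1 h compound, 30 min dex at 37 °C; measured by: formaldehyde fixation, Hoechst nuclear stain, 10x automated fluorescence imaging; read-out: nuclear-to-cytoplasmic GR-EGFP distribution per well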
Lmaj promast – Leishmania major promastigote growth inhibition, primary screen; inhibition, % at 10 µM; 200,000 tested, 9% active; Leishmania major promastigotes, resazurin fluorescence viability; in the data active = inhibition above about 50%;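 note: promastigotes grown with compound for 44 hours at 28 °C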
CHOP inh – inhibitors of CHOP promoter induction, primary screen, cell-based, unfolded protein response, luciferase reporter; CHO-K1 CHOP-promoter luciferase, tunicamycin-induced, 15-18 h; inhibition, % at 10 µM; 220,000 tested, 3.8% active;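 active = compounds that reduced the stress-induced luciferase reporter signal by more than about 70% of percent inhibition, limit read from the data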;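 note: 0% = tunicamycin plus vehicle and 100% = wells without tunicamycin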
Autophagy HCS – autophagy modulators in MEF cells, primary screen, imaging, high-content, MEF GFP-LC3; MEF GFP-LC3 puncta imaging; test concentration mostly 10 µM; calls only at 10 µM (by protocol); 190,000 tested, 0.98% active;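 active = percentage of spot-positive cells more than 3 SD above its plate mean, without a fluorescence outlier flag or 80% toxicity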;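 note: spot-positive cell cutoff set from DMSO-treated cells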
b-catenin transl – modulators of beta-catenin nuclear translocation, primary screen, imaging, HeLa cells, immunofluorescence, high-content; nuclear translocation activity, % at 5 µM; 190,000 tested, 0.3% active; AID 1665, 2009;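 active = nuclear translocation activity above 50% at 5 µM, with a well cell count of 50 or more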;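 note: per-cell ratio of nuclear to cytoplasmic median beta-catenin stain intensity; plate controls were DMSO negative control for no effect and GSK-3 inhibitor IX positive control for full effect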
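Test system: human HeLa cells, native beta-catenin. Compound dosing: 5 µM primary single dose, 0.1% DMSO, 0.02–20 µM confirmation series. Incubation: compound exposure 24 h at 37°C. Detection: beta-catenin immunostaining with DAPI counterstain, 20x imaging, 6 fields/well. Read-out basis: Nuclear/cytoplasmic beta-catenin signal ratio, % activation.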
MT stabilizer – microtubule stabilizers in HeLa cells, primary screen, imaging, high-content imaging; % tubulin-high responders, % at 10 µM; 200,000 tested, 0.83% active; AID 2205, 2009; HeLa tubulin immunostaining HCS, 24 h; share of cells brighter than vehicle mean+2SD;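 active = plate Z-score above 3 for both tubulin-high and condensed-nucleus cell shares, with cell loss under 80%, at 10 µM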;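 note: anti alpha tubulin signal scored within the nucleus-defined area of each cell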
* = called active by the depositor; i = inactive; nt = not tested or not shown; + = active, no number. This is a sample that favours compounds with a hit; in the whole collection about 12% have one here.

SMILES	Dynein transport	Lmaj promast	CHOP inh	Autophagy HCS	b-catenin transl	MT stabilizer
CCN1CCCC1CNC(=O)C(=O)NC(C)c1ccccc1 (stereo unspecified)	2.5	-2	-26	i	0	5
CC1CCCN(C2=NC(=O)/C(=C/c3cn(-c4ccccc4)nc3-c3cccc(S(=O)(=O)N(C)C)c3)S2)C1 (stereo unspecified)	-0.4	69*	27	i	nt	3
CCCC(=O)N(c1ccc(OCC)cc1)C1C=CS(=O)(=O)C1 (stereo unspecified)	-0.98	-9	0	i	1	4
Cn1c(=O)n(C)c2cc(NC(=O)c3cccc([N+](=O)[O-])c3)c(Br)cc21	1.3	60*	-22	i	-1	3
CCC(C)(C)n1nnnc1C(c1ccc(C)cc1)N1CCC(C)CC1 (stereo unspecified)	-0.72	62*	-11	i	-1	4
CC(C)NCC(=O)NC12CC3CC(CC(C3)C1)C2	0.38	-6	16	i	nt	3
O=c1cc2c(nn1Cc1ccc(Cl)cc1)-c1ccccc1CC2	-0.075	-1	88*	i	nt	2
O=C(O)c1ccccc1C(=O)NCCc1ccc(Cl)cc1	0.62	2	15	i	-1	3
Cc1cc(C)cc(OCC(=O)NC2CCCc3ccccc32)c1 (stereo unspecified)	1.9	8	47	i	1	1
Cc1ccccc1OCC(O)CN1CCN(c2ccc(Cl)cc2)CC1 (stereo unspecified)	2.3	nt	82*	nt	-1	nt
COc1cc(/C=N/NC(=O)c2[nH]nc3c2CCc2ccccc2-3)ccc1O	0.75	14	22	i	34	24*
S=C(NC1CCCCC1)N1CCN(C2CCCCC2)CC1	2.6	91*	2	i	0	5
O=[N+]([O-])c1cccnc1NCCNc1ncc(C(F)(F)F)cc1Cl	-0.45	-2	75*	i	2	1
CCN1CCN(c2nc(-c3cccnc3)nc3ccccc23)CC1	0.58	54*	-10	i	nt	5
Cc1nnc(SCC(=O)Nc2ccc(-c3nc4ccccc4s3)cc2)s1	-0.51	25	86*	i	1	3
CC(C)NS(=O)(=O)c1ccc(NC(=O)NC2CCCCC2)cc1	-0.09	45	35	i	-2	1
COc1cccc(/C=N/n2c(N)nc3ccccc32)c1OC	-0.9	59*	14	i	-2	3
Cc1ccc(C(=O)Nc2nnc(NC(=S)Nc3ccccc3)s2)cc1	-0.32	15	70*	i	1	3
Cc1ccc(C(=O)N/C(=C\c2cccs2)C(=O)NCc2ccncc2)cc1	-0.14	-3	-4	i	nt	1
COC(=O)c1[nH]c2ccccc2c1NC(=O)CN1CCN(Cc2ccc3c(c2)OCO3)CC1	1.4	22	20	i	2	7
O=C1/C(=C/c2ccc(O)c([N+](=O)[O-])c2)SC(=S)N1Cc1ccccc1	0.27	16	51	i	-5	3
COc1ccc(C(=O)NNC(=O)c2ccc(C)cc2)cc1S(=O)(=O)N1CCCC1	-0.15	-7	12	i	-4	4
Cc1ccc(NC(=O)CCCCCCCCCCC2COCCO2)c(C)c1 (stereo unspecified)	1.1	-4	65	i	-3	4
CCOC(=O)N/N=C(C)/C=C/c1ccco1	1.2	84*	-6	i	2	2
C=CCN(c1ccccc1Cl)S(=O)(=O)c1cccc(C(=O)NCCc2ccc(OC)cc2)c1	-0.43	64*	50	i	1	3
SMILES	Dynein transport	Lmaj promast	CHOP inh	Autophagy HCS	b-catenin transl	MT stabilizer
C=CCn1cnc2c(c1=O)c1nc3ccccc3nc1n2/N=C/c1cc(OC)c(OC)c(OC)c1	2.8	100*	31	+	-7	8
CC12CCC(C(=O)N(CSC(=S)N/N=C\c3ccccc3O)C1=O)C2(C)C (stereo unspecified)	-0.49	85*	47	i	0	4
CN1[C@@H](CC(=O)c2ccccc2)CCC[C@H]1C[C@H](O)c1ccccc1	0.12	88*	13	i	-1	2
COCc1cc(=O)[nH]c(Nc2nc3ccc(C)cc3o2)n1	0.92	99*	22	+	1	4
NNC(=O)C1CCCN1S(=O)(=O)c1ccc(Cl)cc1 (stereo unspecified)	0.76	11	7	i	1	nt
CNC(=O)C(=O)N/N=C/c1cccnc1	0.17	nt	3	nt	1	nt
O=C(COc1ccccc1C(=O)c1cnn(-c2ccccc2)c1)Nc1ccccc1	-0.41	8	13	i	-2	3
COc1ccc2[nH]cc(C(O)CN3CCN(c4ccccc4F)CC3)c2c1 (stereo unspecified)	0.021	nt	2	nt	5	nt
CCNc1nc(NCC)nc(Oc2ccc(C(=O)OC)cc2)n1	0.029	nt	1	nt	0	nt
O=C1NCCC/C1=N/Nc1cc(F)ccc1F	0.084	nt	3	nt	-3	nt
Cc1ccsc1C(=O)N(c1nc2ccccc2s1)c1c(C)cccc1C	-0.99	100*	65	i	-2	2
CCn1cc(CN2CCc3c([nH]c4ccccc34)C2c2ccc(F)c(OC)c2)c(C)n1 (stereo unspecified)	0.18	42	70*	i	1	6
C(=N\Nc1nc(N2CCCC2)nc(N2CCCC2)n1)/c1ccccc1OCc1ccccc1	-0.54	4	-12	i	-1	3
CCCC(=O)Nc1ccc(C(=O)NNC(=S)NC(=O)c2cccs2)cc1	0.25	99*	17	i	nt	3
COc1ccccc1C1(CC(=O)Nc2nccs2)CCOC(C(C)C)C1 (stereo unspecified)	-0.98	85*	13	i	-1	3
CCOC(=O)c1c(NC(=O)c2ccc(N3C(=O)C4C5C=CC(C5)C4C3=O)cc2)sc2c1CCCC2 (stereo unspecified)	-0.048	20	44	i	0	3
CCOc1ccc(-n2c(-c3ccc(OC)cc3)c[n+]3c2CCCCC3)cc1	-0.48	100*	46	i	2	3
CCC(C)(C)NC(=O)C(Sc1ccccc1)c1ccccc1 (stereo unspecified)	2.1	19	1	i	0	2
Cc1cc(NC(=O)CN2CCN(Cc3ccccc3)CC2)nc2c1c(=O)oc1ccccc12	0.24	3	24	i	1	4
